Screening results deposited in PubChem by several laboratories.
SUMO Mot1 rescue: blocks SUMOylation pathway, rescuing yeast Mot1-301 growth; S. cerevisiae Mot1-301 growth rescue, ATP luminescence, 38.5C; percent above DMSO median, 100 means doubled; growth rescue, % at 18.8 µM; 1% of 320,000 active; AID 2716;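 active = every valid replicate shows activation above 250% relative to neutral control wells; inactive = the rest, any valid replicate at or below 250%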;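 note: OY570 slx delta 5 strain wells were the positive control but not used for scaling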
Cl transport mod: modulators of human KCC2 chloride dependent transport; Q9H2X9; KCC2 cells, thallium flux FluoZin-2 fluorescence; B-score of Tl+ flux slope (higher = more flux/activation; lower = inhibition) at 10 µM; 2.2% of 190,000 active; AID 1456;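 active = thallium flux slope and its plate-corrected score both differing from the plate sample mean at a set confidence after two filtering rounds, in either direction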;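 note: slope of fluorescence scaled to starting intensity during 10 to 20 s after thallium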
Target sequence (Q9H2X9 whole entry, looked up): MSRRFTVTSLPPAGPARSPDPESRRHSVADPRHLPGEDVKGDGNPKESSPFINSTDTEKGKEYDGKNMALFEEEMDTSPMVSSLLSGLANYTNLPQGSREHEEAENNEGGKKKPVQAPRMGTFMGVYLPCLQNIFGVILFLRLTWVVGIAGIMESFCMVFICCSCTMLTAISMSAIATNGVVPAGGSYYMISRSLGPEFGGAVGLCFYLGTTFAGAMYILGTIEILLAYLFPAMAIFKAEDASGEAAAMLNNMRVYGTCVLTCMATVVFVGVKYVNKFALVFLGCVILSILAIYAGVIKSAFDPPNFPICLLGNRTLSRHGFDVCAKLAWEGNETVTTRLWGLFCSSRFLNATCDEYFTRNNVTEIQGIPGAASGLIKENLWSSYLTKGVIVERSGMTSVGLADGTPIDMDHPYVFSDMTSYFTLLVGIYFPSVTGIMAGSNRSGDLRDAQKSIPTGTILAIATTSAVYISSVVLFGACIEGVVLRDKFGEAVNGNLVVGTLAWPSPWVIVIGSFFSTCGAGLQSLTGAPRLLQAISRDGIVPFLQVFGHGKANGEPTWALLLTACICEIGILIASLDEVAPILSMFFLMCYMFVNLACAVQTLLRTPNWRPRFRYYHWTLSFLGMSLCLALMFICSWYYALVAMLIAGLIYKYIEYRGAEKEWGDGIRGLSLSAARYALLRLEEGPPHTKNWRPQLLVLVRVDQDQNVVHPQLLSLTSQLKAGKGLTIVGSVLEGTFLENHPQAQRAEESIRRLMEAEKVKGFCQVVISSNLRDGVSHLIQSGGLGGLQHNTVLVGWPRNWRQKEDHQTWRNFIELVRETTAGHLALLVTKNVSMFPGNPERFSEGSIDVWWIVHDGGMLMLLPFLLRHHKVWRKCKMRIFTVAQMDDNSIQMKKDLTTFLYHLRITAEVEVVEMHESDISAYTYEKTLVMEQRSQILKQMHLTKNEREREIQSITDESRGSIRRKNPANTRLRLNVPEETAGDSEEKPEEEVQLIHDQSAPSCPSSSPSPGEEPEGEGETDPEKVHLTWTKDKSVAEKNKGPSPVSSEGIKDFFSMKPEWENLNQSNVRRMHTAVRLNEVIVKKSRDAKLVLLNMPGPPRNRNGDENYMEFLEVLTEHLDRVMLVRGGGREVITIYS
KCNQ1 inh: blocks the human KCNQ1 potassium channel | P51787 | CHO-K1 KCNQ1, FluxOR thallium flux fluorescence; hits give high values | B-score at 10 µM | 1.3% of 310,000 active;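 active = compounds whose thallium flux B-score, printed positive for inhibition, exceeds three library SD while starting fluorescence stays within three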;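 note: channel opened by potassium depolarization with thallium stimulus after 20 min compound exposure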
hERG protect: compounds protecting human hERG from proarrhythmic drug block; activation (rescue from dofetilide block), less the hit threshold, % at 10 µM; Q12809; CHO-hERG, FluxOR thallium flux, dofetilide IC70 present; AID 1511; 0.51% of 310,000 active;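 active = activation above the mean of controls blocked by dofetilide plus 5 SD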;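 note: thallium influx through hERG after potassium depolarization seen as dye fluorescence rise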
KCNQ1 pot: potentiators or activators of human KCNQ1 potassium channel; CHO-K1 KCNQ1, thallium flux FluxOR fluorescence; hits give high values; B-score at 10 µM; 0.35% of 310,000 active;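 active = fluorescence ratio B-score, a plate-corrected score, at least three library SD, with initial intensity B-score within 5 SD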
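Assay system: stable KCNQ1 CHO-K1 line; medium: assay buffer, equal DMSO in all wells; timing: 90 min dye loading and 20 min compound exposure, both at room temperature; technique: kinetic FluxOR thallium fluorescence, 10-s 1-Hz baseline, 110-s post-stimulus read; read-out basis: B score of baseline-normalized fluorescence ratio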
AI-2 QS mod: modulates the Vibrio harveyi AI-2 quorum sensing system; Vibrio harveyi JMH597 AI-2 luminescence/OD600 ratio, 9 h; hits give low values; strain lacks LuxN and CqsS sensors; 0 = neutral-control median; activity change, % at 7.5 µM; 0.4% of 300,000 active; in the data active = activity change below about -75%, passing the limit was not always enough;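 note: luminescence divided by OD600 gain over 9 h not by final OD600 alone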
Mot1 SUMO dose: SUMO pathway inhibitors in yeast Mot1-301 growth; shares compounds with SUMO Mot1 rescue; S. cerevisiae Mot1-301 galactose growth, ATP luminescence, 24 h; -100 = growth of slx-deleted rescue strain; growth activity, percent, % at 42 µM; 2,300 tested, under 10 active; AID 493004;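 active = Signal drops as the depositor expects, and the fitted half-maximal dose is no more than ten times the top valid tested dose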;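 note: more negative values mean stronger growth rescue toward the control strain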
* hit, by the source's call. This is a sample that favours compounds with a hit; in the whole collection about 4.2% have one here.

`Cc1cc(/C=C2\SC(=S)N(C)C2=O)c(C)n1-c1ccccc1O` gave SUMO Mot1 rescue 80, KCNQ1 inh inactive, hERG protect -16, KCNQ1 pot inactive and AI-2 QS mod 1.
CCN1C(=O)N(c2ccc(Cl)cc2)C(C)=CC1(C)C was read as SUMO Mot1 rescue 837*, Cl transport mod 0.035, AI-2 QS mod 14 and Mot1 SUMO dose 0.
Screening Cc1ccccc1-c1nnc(CN2CCC(C)CC2)o1 returned SUMO Mot1 rescue 403*, KCNQ1 inh inactive, hERG protect -6, KCNQ1 pot inactive, AI-2 QS mod 18 and Mot1 SUMO dose 0.
`N#CC(C#N)=Cc1cn(-c2ncc(C(F)(F)F)cc2Cl)c2ccccc12` gave SUMO Mot1 rescue -6, KCNQ1 inh inactive, hERG protect 0, KCNQ1 pot inactive and AI-2 QS mod 12.
`CCOC(=O)C1CCN(Cc2ccc(OCc3ccccc3)cc2)CC1` gave SUMO Mot1 rescue 555*, KCNQ1 inh inactive, hERG protect -10, KCNQ1 pot inactive, AI-2 QS mod 18 and Mot1 SUMO dose -1.
`COc1ccc(N=C2SC(C(=O)O)CC(=O)N2Cc2ccc(OC)c(OC)c2)cc1` (stereo not given) gave SUMO Mot1 rescue 529*, Cl transport mod 0.49, KCNQ1 inh inactive, hERG protect -10, KCNQ1 pot inactive, AI-2 QS mod 14 and Mot1 SUMO dose 1.
Screening COc1ccc(/C=C(\C#N)C(=O)OCC(=O)Nc2c(C)cccc2C)cc1 returned SUMO Mot1 rescue -15, Cl transport mod 0.37, KCNQ1 inh inactive, hERG protect -3, KCNQ1 pot inactive and AI-2 QS mod 6.
For CC(C)(C)c1ccc(-c2nc(C=O)c3ccccn23)cc1 the results were SUMO Mot1 rescue 412*, KCNQ1 inh inactive, hERG protect -15, KCNQ1 pot inactive, AI-2 QS mod 12 and Mot1 SUMO dose -1.
For COc1ccc(CCNC(=O)Cn2nnc(-c3ccc(N4CCOCC4)cc3)n2)cc1OC the results were SUMO Mot1 rescue 710*, Cl transport mod -0.51, KCNQ1 inh inactive, hERG protect -1, KCNQ1 pot inactive, AI-2 QS mod 12 and Mot1 SUMO dose 0.
COc1ccc(CN2CCN(C(=O)c3cc(-c4cccnc4)nc4ccc(Cl)cc34)CC2)c(OC)c1OC was read as SUMO Mot1 rescue 510*, Cl transport mod 0.77, KCNQ1 inh inactive, hERG protect -14, KCNQ1 pot inactive, AI-2 QS mod -9 and Mot1 SUMO dose 0.
For CC(C)C[C@@H](CN(C)N=O)N(C[C@H](Cc1ccccc1)N(CCc1ccccc1)N=O)N=O the results were SUMO Mot1 rescue 2, Cl transport mod -0.45, KCNQ1 inh inactive, hERG protect -13, KCNQ1 pot inactive and AI-2 QS mod 10.
`Cc1ccc(NC(=O)CSc2nc(O)c(Cc3ccccc3)c(=O)n2-c2ccccc2)cc1` gave SUMO Mot1 rescue 63, Cl transport mod 0.17, KCNQ1 inh inactive, hERG protect -4, KCNQ1 pot inactive and AI-2 QS mod 18.
`COC(=O)CCCC(=O)NCC1(N(C)Cc2ccccc2)Cc2ccccc2C1` gave SUMO Mot1 rescue 387*, KCNQ1 inh inactive, hERG protect -6, KCNQ1 pot inactive, AI-2 QS mod 11 and Mot1 SUMO dose 1.
Cc1ccc2nc(NC(=O)c3ccccc3F)sc2c1 was read as SUMO Mot1 rescue 18, KCNQ1 inh inactive, hERG protect -11, KCNQ1 pot inactive and AI-2 QS mod 13.
`Cc1cc(S(=O)(=O)N2CCN=C2c2ccccc2)c(Cl)cc1Cl` gave SUMO Mot1 rescue 8, KCNQ1 inh inactive, hERG protect -11, KCNQ1 pot inactive and AI-2 QS mod 19.
